Measured values as given in PubChem BioAssay.

Test: yeast TOR pathway reporter LAP4-GFP change – cell-based, cherry picks, flow cytometry, mother/daughter gates, confirmation (AID 2271);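 further: ratio of sample to DMSO plate mean so 100% equals DMSO level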
Details: S. cerevisiae LAP4-GFP strain, 3 h, measured here: daughter cell gate response, at 10 µM, stronger effect = higher value, 100 means same as DMSO control
How it was run: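 Material – Alexa Fluor 633-labelled Saccharomyces cerevisiae GFP-fusion strain, single-plex · Incubation – compound exposure 3 h at 30 °C, end-over-end rotation · Measured by – GFP by flow cytometry · Measure – median GFP fluorescence as percent of plate-mean DMSO wells · Control set – positive rapamycin (400 ng/mL), negative DMSO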

Row | SMILES | GFP response relative to DMSO
1 | COc1ccccc1-c1noc(-c2cc(OC)c(OC)c(OC)c2)n1 | 105%
2 | N#C/C(=C\c1c(N2CCCCC2)nc2ccccn2c1=O)C(=O)NCc1ccco1 | 97.9%
3 | COc1cc(NC(=O)c2ccc(Br)cc2)ccc1NC(=O)c1cc2ccccc2o1 | 98.7%
4 | CCOC(=O)CS(=O)(=O)c1nc(-c2ccc(F)cc2)cc(C(F)(F)F)n1 | 170%
5 | CC[n+]1c(/C=C/c2ccc(N(C)C)cc2)ccc2ccccc21 | 104%
6 | CCOc1cc(/C=N/Nc2nc(C)cc(=O)[nH]2)ccc1O | 87.9%
7 | Cc1ccc(/C=C/C(=O)c2ccccc(=O)c2O)c(C)c1 | 146%
8 | COc1ccc(-c2ccc(S(=O)(=O)N3CCOCC3)cc2)cc1 | 106%
9 | CCNC(=O)c1ccccc1-c1nc(-c2ccccc2Cl)no1 | 97.5%
10 | O=C(OCC(=O)N1CCN(C(=O)c2ccco2)CC1)c1cc(-c2ccccc2)nc2ccccc12 | 117%
11 | Cc1nnc(NC(=O)c2ccc(S(=O)(=O)N3CCCCCC3)cc2)o1 | 97.5%
12 | NC(N)=N/N=C/c1ccc(OCc2ccc(Cl)cc2Cl)cc1 | 106%
13 | Cc1noc(/C=C/c2cccnc2)c1[N+](=O)[O-] | 117%
14 | NC(=O)c1ccccc1OCC(=O)c1ccc(Cl)cc1 | 96%
15 | CCc1nnc(NC(=O)c2nc(S(=O)(=O)Cc3ccc(C)cc3)ncc2Cl)s1 | 105%
16 | CN1/C(=C\C(=O)c2cccc(S(=O)(=O)N3CCCCC3)c2)C(C)(C)c2ccccc21 | 97.6%
17 | Cc1n[nH]c(C)c1N1C(=O)c2cccc3c(Br)ccc(c23)C1=O | 99.3%
18 | Cc1nnc(N2C(=O)c3cccc4cccc(c34)C2=O)s1 | 94.4%
